Data reported in ChEMBL document CHEMBL1136257, “New highly active taxoids from 9beta-dihydrobaccatin-9,10-acetals. Part 3” (Bioorg Med Chem Lett, 2003).
Converted amounts (≈) assume the structure as drawn.

How the values were obtained:
[1] = Solubility in water using UV assay; format: physicochemical
[2] = Solubility of compound in JP1 at pH 1.2 using UV assay; format: physicochemical; conditions: JP1, pH 1.2
[3] = tested on: PC-6; assay: Cytotoxic activity against human lung cancer PC-6 cell line; format: functional
Summary of the method: (§1)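 Growth inhibition (IC50) of mouse leukemia P388 and human lung cancer PC-6 and PC-12 cells after 72 h continuous exposure to compound; IC50 taken as the concentration giving 50% growth inhibition.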

[4] = Solubility of compound in JP2 at pH 6.8 using UV assay; format: physicochemical; conditions: JP2, pH 6.8
[5] = tested on: P388; assay: Cytotoxic activity against mouse leukemia P388 cell line; format: functional; summary of the method: as §1
[6] = tested on: PC-12; assay: Cytotoxic activity against human lung cancer PC-12 cell line
[7] = tested on: Mus musculus; assay: Maximum rate of body weight loss was determined in mice inoculated with B16 melanoma BL6 cells sc at a dose 12 mg/kg by intravenous administration; format: functional
Summary of the method: (§2)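 On day 0, B16 melanoma BL6 cells (cultured line) were implanted subcutaneously into C57BL/6 mice, six per group. A single iv or oral dose was given on day 4, and body weight was followed. BWLmax (%) is the maximum rate of body weight loss; a value below 0 means no loss.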

[8] = tested on: Mus musculus; assay: Mean tumor weight was determined in mice inoculated with B16 melanoma BL6 cells sc at a dose 12 mg/kg iv [IR (%) = (1-TWt/TWc)*100]; format: functional
Summary of the method: (§3)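 C57BL/6 mice (six per group) received subcutaneous B16 melanoma BL6 cells on day 0 and a single iv or oral dose on day 4. Tumors were excised and weighed on day 15. Inhibition rate IR (%) = (1 − mean treated tumor weight/mean control tumor weight) × 100.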

[9] = tested on: Mus musculus; assay: Mortality was determined in mice inoculated with B16 melanoma BL6 cells sc at a dose 12 mg/kg by peroral administration; 0/6; format: functional; conditions: route oral
[10] = tested on: Mus musculus; assay: Mortality rate in mice inoculated with B16 melanoma BL6 cells sc at a dose 12 mg/kg by intravenous administration; 0/6; format: functional
[11] = tested on: Mus musculus; assay: Mortality was determined in mice inoculated with B16 melanoma BL6 cells sc at a dose 18 mg/kg by peroral administration; 2/6; format: functional; conditions: route oral
[12] = tested on: Mus musculus; assay: Maximum rate of body weight loss was determined in mice inoculated with B16 melanoma BL6 cells sc at a dose 18 mg/kg by peroral administration; format: functional; conditions: route oral; summary of the method: as §2
[13] = tested on: Mus musculus; assay: Mean tumor weight was determined in mice inoculated with B16 melanoma BL6 cells sc at a dose 18 mg/kg po [IR (%) = (1-TWt/TWc)*100]; format: functional; summary of the method: as §3
[14] = tested on: Mus musculus; assay: Mortality rate in mice inoculated with B16 melanoma BL6 cells sc at a dose 8 mg/kg by peroral administration; 0/6; format: functional; conditions: route oral
[15] = tested on: Mus musculus; assay: Mortality rate in mice inoculated with B16 melanoma BL6 cells sc at a dose 18 mg/kg by intravenous administration; 0/6; format: functional
[16] = tested on: Mus musculus; assay: Mean tumor weight was determined in mice inoculated with B16 melanoma BL6 cells sc at a dose 8 mg/kg po [IR (%) = (1-TWt/TWc)*100]; format: functional; summary of the method: as §3
[17] = tested on: Mus musculus; assay: Maximum rate of body weight loss was determined in mice inoculated with B16 melanoma BL6 cells sc at a dose 8 mg/kg by peroral administration; format: functional; conditions: route oral; summary of the method: as §2
[18] = tested on: Mus musculus; assay: Maximum rate of body weight loss was determined in mice inoculated with B16 melanoma BL6 cells sc at a dose 12 mg/kg by peroral administration; format: functional; conditions: route oral; summary of the method: as §2
[19] = tested on: Mus musculus; assay: Mean tumor weight was determined in mice inoculated with B16 melanoma BL6 cells sc at a dose 12 mg/kg po [IR (%) = (1-TWt/TWc)*100]; format: functional; summary of the method: as §3
[20] = tested on: Mus musculus; assay: Mean tumor weight was determined in mice inoculated with B16 melanoma BL6 cells sc at a dose 27 mg/kg po [IR (%) = (1-TWt/TWc)*100]; format: functional; summary of the method: as §3
[21] = tested on: Mus musculus; assay: Maximum rate of body weight loss was determined in mice inoculated with B16 melanoma BL6 cells sc at a dose 18 mg/kg by intravenous administration; format: functional; summary of the method: as §2
[22] = tested on: Mus musculus; assay: Maximum rate of body weight loss was determined in mice inoculated with B16 melanoma BL6 cells sc at a dose 27 mg/kg by intravenous administration; format: functional; summary of the method: as §2
[23] = tested on: Mus musculus; assay: Mortality was determined in mice inoculated with B16 melanoma BL6 cells sc at a dose 12 mg/kg by intravenous administration; 0/6; format: functional
[24] = tested on: Mus musculus; assay: Mean tumor weight was determined in mice inoculated with B16 melanoma BL6 cells sc at a dose 27 mg/kg iv [IR (%) = (1-TWt/TWc)*100]; format: functional; summary of the method: as §3
[25] = tested on: Mus musculus; assay: Mortality was determined in mice inoculated with B16 melanoma BL6 cells sc at a dose 18 mg/kg by intravenous administration; 0/6; format: functional
[26] = tested on: Mus musculus; assay: Mean tumor weight was determined in mice inoculated with B16 melanoma BL6 cells sc at a dose 40.5 mg/kg po [IR (%) = (1-TWt/TWc)*100]; format: functional; summary of the method: as §3
[27] = tested on: Mus musculus; assay: Mortality was determined in mice inoculated with B16 melanoma BL6 cells sc at a dose 27 mg/kg by intravenous administration; 0/6; format: functional
[28] = tested on: Mus musculus; assay: Mortality was determined in mice inoculated with B16 melanoma BL6 cells sc at a dose 8 mg/kg by intravenous administration; 0/6; format: functional
[29] = tested on: Mus musculus; assay: Maximum rate of body weight loss was determined in mice inoculated with B16 melanoma BL6 cells sc at a dose 40.5 mg/kg by peroral administration; format: functional; conditions: route oral; summary of the method: as §2
[30] = tested on: Mus musculus; assay: Mean tumor weight was determined in mice inoculated with B16 melanoma BL6 cells sc at a dose 18 mg/kg iv [IR (%) = (1-TWt/TWc)*100]; format: functional; summary of the method: as §3
[31] = tested on: Mus musculus; assay: Maximum rate of body weight loss was determined in mice inoculated with B16 melanoma BL6 cells sc at a dose 27 mg/kg by peroral administration; format: functional; conditions: route oral; summary of the method: as §2
[32] = tested on: Mus musculus; assay: Mean tumor weight was determined in mice inoculated with B16 melanoma BL6 cells sc at a dose 8 mg/kg iv [IR (%) = (1-TWt/TWc)*100]; format: functional; summary of the method: as §3
[33] = tested on: Mus musculus; assay: Mortality was determined in mice inoculated with B16 melanoma BL6 cells sc at a dose 40.5 mg/kg by peroral administration; 0/6; format: functional; conditions: route oral
[34] = tested on: Mus musculus; assay: Mortality was determined in mice inoculated with B16 melanoma BL6 cells sc at a dose 27 mg/kg by peroral administration; 0/6; format: functional; conditions: route oral
[35] = tested on: Mus musculus; assay: Mortality was determined in mice inoculated with B16 melanoma BL6 cells sc at a dose 18 mg/kg by peroral administration; 0/6; format: functional; conditions: route oral
[36] = tested on: Mus musculus; assay: Maximum rate of body weight loss was determined in mice inoculated with B16 melanoma BL6 cells sc at a dose 8 mg/kg by intravenous administration; format: functional; summary of the method: as §2
[37] = tested on: Mus musculus; assay: Maximum rate of body weight loss was determined in mice inoculated with B16 melanoma BL6 cells sc at a dose 5.3 mg/kg by intravenous administration; format: functional; summary of the method: as §2
[38] = tested on: Mus musculus; assay: Mean tumor weight was determined in mice inoculated with B16 melanoma BL6 cells sc at a dose 5.3 mg/kg iv [IR (%) = (1-TWt/TWc)*100]; format: functional; summary of the method: as §3
[39] = tested on: Mus musculus; assay: Mortality was determined in mice inoculated with B16 melanoma BL6 cells sc at a dose 8 mg/kg by peroral administration; 0/6; format: functional; conditions: route oral
[40] = tested on: Mus musculus; assay: Mortality was determined in mice inoculated with B16 melanoma BL6 cells sc at a dose 5.3 mg/kg by intravenous administration; 0/6; format: functional

Structure (SMILES) | solubility [1] | solubility [2] | GI50 [3] | solubility [4] | GI50 [5] | GI50 [6] | BWLmax [7] | IR [8] | Mortality [9] | BWLmax [12] | IR [13] | IR [16] | BWLmax [17] | BWLmax [18] | IR [19] | IR [20] | BWLmax [21] | Mortality [23] | Mortality [25] | Mortality [28] | further results
CC(=O)O[C@@]12CO[C@@H]1CC[C@@]1(C)[C@@H]3O[C@H](CN4CCOCC4)O[C@@H]3C3=C(C)[C@@H](OC(=O)[C@H](O)[C@@H](NC(=O)OC(C)(C)C)c4ccccc4)C[C@@](O)([C@@H](OC(=O)c4ccccc4)[C@@H]12)C3(C)C | < 4 µg/mL | 1200 µg/mL (≈ 1330 µM) | 0.38 ng/mL (≈ 0.00042 µM) | < 4 µg/mL | 0.02 ng/mL (≈ 2.21e-05 µM) | 0.02 ng/mL (≈ 2.21e-05 µM) | – | – | – | – | – | – | – | – | – | – | – | – | – | – | –
CC(=O)O[C@@]12CO[C@@H]1CC[C@@]1(C)[C@@H]3O[C@H](CN4CCOCC4)O[C@@H]3C3=C(C)[C@@H](OC(=O)[C@](C)(O)[C@@H](NC(=O)OC(C)(C)C)c4ccccc4)C[C@@](O)([C@@H](OC(=O)c4ccccc4)[C@@H]12)C3(C)C | < 4 µg/mL | 350 µg/mL (≈ 381 µM) | 0.47 ng/mL (≈ 0.000511 µM) | < 4 µg/mL | 0.02 ng/mL (≈ 2.18e-05 µM) | 0.07 ng/mL (≈ 7.62e-05 µM) | – | – | – | – | – | – | – | – | – | – | – | – | – | – | –
CC(=O)O[C@@]12CO[C@@H]1CC[C@@]1(C)[C@@H]3O[C@H](CN4CCOCC4)O[C@@H]3C3=C(C)[C@@H](OC(=O)[C@](C)(O)[C@@H](NC(=O)OC(C)(C)C)c4ccccn4)C[C@@](O)([C@@H](OC(=O)c4ccccc4)[C@@H]12)C3(C)C | 6 µg/mL (≈ 6.52 µM) | 1800 µg/mL (≈ 1960 µM) | 0.11 ng/mL (≈ 0.00012 µM) | 5 µg/mL (≈ 5.43 µM) | 0.12 ng/mL (≈ 0.00013 µM) | 0.06 ng/mL (≈ 6.52e-05 µM) | 13.5% | 96.4% | 0 | 18.1% | 98% | 42.2% | <0% | <0% | 92.2% | – | – | – | – | – | Mortality [10]: 0; Mortality [11]: 2; Mortality [14]: 0; Mortality [15]: 0
CC(=O)O[C@@]12CO[C@@H]1CC[C@@]1(C)[C@@H]3O[C@H](CN4CCOCC4)O[C@@H]3C3=C(C)[C@@H](OC(=O)[C@](C)(O)[C@@H](NC(=O)c4ccccc4)c4ccccn4)C[C@@](O)([C@@H](OC(=O)c4ccccc4)[C@@H]12)C3(C)C | < 4 µg/mL | > 1800 µg/mL | 0.45 ng/mL (≈ 0.000487 µM) | < 4 µg/mL | 0.19 ng/mL (≈ 0.000206 µM) | 0.57 ng/mL (≈ 0.000617 µM) | <0% | 75.4% | 0 | <0% | 59.7% | – | – | <0% | 23.4% | 91.3% | <0% | 0 | 0 | 0 | BWLmax [22]: 2.4%; IR [24]: 95.8%; IR [26]: 96.9%; Mortality [27]: 0; BWLmax [29]: 4.1%; IR [30]: 89.8%; BWLmax [31]: <0%; IR [32]: 61.3%; Mortality [33]: 0; Mortality [34]: 0; Mortality [35]: 0; BWLmax [36]: <0%
CC(=O)O[C@@]12CO[C@@H]1CC[C@@]1(C)[C@@H]3O[C@H](CN4CCOCC4)O[C@@H]3C3=C(C)[C@@H](OC(=O)[C@H](O)[C@@H](NC(=O)OC(C)(C)C)c4ccccn4)C[C@@](O)([C@@H](OC(=O)c4ccccc4)[C@@H]12)C3(C)C | 14 µg/mL (≈ 15.5 µM) | 1700 µg/mL (≈ 1880 µM) | 0.39 ng/mL (≈ 0.00043 µM) | 11 µg/mL (≈ 12.1 µM) | 0.18 ng/mL (≈ 0.000199 µM) | 0.21 ng/mL (≈ 0.000232 µM) | <0% | 94.4% | 0 | 0.3% | 93.3% | 27.2% | <0% | <0% | 84.9% | 97.3% | 3.7% | 0 | 0 | 0 | BWLmax [37]: <0%; IR [38]: 62.4%; IR [30]: 95.6%; Mortality [39]: 0; BWLmax [31]: 4.5%; IR [32]: 87.2%; Mortality [34]: 0; Mortality [40]: 0; Mortality [35]: 0; BWLmax [36]: <0%
CC(=O)O[C@H]1C(=O)[C@@]2(C)[C@H]([C@H](OC(=O)c3ccccc3)[C@]3(O)C[C@H](OC(=O)[C@H](O)[C@@H](NC(=O)c4ccccc4)c4ccccc4)C(C)=C1C3(C)C)[C@]1(OC(C)=O)CO[C@@H]1C[C@@H]2O [PACLITAXEL] | – | – | 1.27 ng/mL (≈ 0.00149 µM) | – | 2.93 ng/mL (≈ 0.00343 µM) | 539 ng/mL (≈ 0.631 µM) | – | – | – | – | – | – | – | – | – | – | – | – | – | – | –
